High-throughput results (PubChem BioAssay)
The list is not random: actives were taken first. Their share in the collection is about 2.9%.
PRMT1 FP inh: PRMT1 (human) inhibition, primary screen. Q99873. recombinant PRMT1, activity-based probe fluorescence polarization. inhibition, % at 2.79 µM. 370,000 compounds, 1.3% hits;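 active = inhibition above about 21% made by adding two undisclosed values, limit read from the data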
HTRA1 inhibitor: HTRA1 (human) protease inhibition. AID 504803. recombinant HTRA1, FP-rhodamine activity-based probe, fluorescence polarization. inhibition, % at 5.96 µM. Q92743. 340,000 compounds, 0.5% hits; in the data active = inhibition above about 36%;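 also: 0% = enzyme with DMSO and 100% = wells lacking enzyme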
TCR-CD3 inh: human TCR-CD3 binding inhibition; TAMRA-labeled TCR probe fluorescence, biochemical; inhibition, % at 9.4 µM; 360,000 compounds, 0.37% hits;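 also: recombinant mutant TCR 2C K166C tagged with TAMRA read by polarization; 0% = receptor in buffer alone and 100% = receptor with positive control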
ABHD4 inh: inhibitors of mouse ABHD4; purified mABHD4, FP-Rh probe fluorescence polarization; inhibition, % at 8.92 µM; 370,000 compounds, 0.54% hits;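 active = inhibition exceeding the mean over every tested compound plus 3 SD, cut at about 30% in these data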;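 also: 0% = plate median of compound wells and 100% = S159A mutant with DMSO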
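Assay system: mABHD4 protein; medium: HEPES pH 7.0, NaCl, Pluronic buffer; dosing: 8.92 µM, single dose; schedule: 45 min + 60 min at 25 °C; signal: FP readout, ex 525 nm / em 598 nm; read-out: normalized percent inhibition of probe labeling; repeats: single replicate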
SIAE inh: inhibitors of human sialic acid acetylesterase SIAE; inhibition, % at 9.66 µM; Q9HAT2; SIAE FP-Rh probe binding, fluorescence polarization; 370,000 compounds, 0.69% hits;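 active = inhibition above a cutoff: mean of compounds within the control limits plus 3 SD of those, cut at about 17% in these data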;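 also: 0% = plate median of compound wells and 100% = probe without SIAE protein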
Target sequence (Q9HAT2 whole entry, looked up): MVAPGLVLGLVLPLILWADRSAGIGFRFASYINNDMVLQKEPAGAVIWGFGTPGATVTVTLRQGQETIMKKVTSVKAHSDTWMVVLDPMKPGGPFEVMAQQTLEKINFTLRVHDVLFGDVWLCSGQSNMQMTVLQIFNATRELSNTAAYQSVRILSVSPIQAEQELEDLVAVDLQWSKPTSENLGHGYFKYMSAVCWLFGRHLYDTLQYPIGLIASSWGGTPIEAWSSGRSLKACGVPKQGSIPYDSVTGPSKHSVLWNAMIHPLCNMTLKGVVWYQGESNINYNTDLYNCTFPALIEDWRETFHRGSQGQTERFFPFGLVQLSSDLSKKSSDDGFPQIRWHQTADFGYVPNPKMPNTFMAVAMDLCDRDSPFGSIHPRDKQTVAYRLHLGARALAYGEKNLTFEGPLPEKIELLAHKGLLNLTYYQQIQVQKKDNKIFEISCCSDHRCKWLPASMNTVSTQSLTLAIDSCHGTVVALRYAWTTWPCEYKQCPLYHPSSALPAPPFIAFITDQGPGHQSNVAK
ATG4B inhibitor: inhibitors of human ATG4B cysteine protease; AID 504462; inhibition, % at 8.33 µM; Q9Y4P1; 340,000 compounds, 0.51% hits; ATG4B cleavage of LC3-PLA2, NBD-HPC fluorescence, 1 h; in the data active = inhibition above about 40%
BSA probe FL: BSA probe counter-screen for TCR-CD3 inhibitors | shares compounds with TCR-CD3 inh | 1,200 compounds, 10% hits | inhibition, % at 9.4 µM | TAMRA-labeled BSA probe fluorescence counterscreen; in the data active = inhibition above about 23%;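 also: 0% = buffer low control and 100% = reference high control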
TCR-CD3 inh conf: confirmation of human TCR-CD3 interaction inhibitors | shares compounds with TCR-CD3 inh | inhibition, % at 9.4 µM | TAMRA-labeled TCR probe fluorescence binding assay | AID 652036 | 1,200 compounds, 48% hits
* hit, by the source's call; x = not tested or not shown. Rule as the data show it, unless noted: active = inhibition above about 19%; inactive = the rest.

SMILES	PRMT1 FP inh	HTRA1 inhibitor	TCR-CD3 inh	ABHD4 inh	SIAE inh	ATG4B inhibitor	BSA probe FL	TCR-CD3 inh conf
COC(=O)[C@]12C[C@H](CC(=O)NCCCN3CCCC3=O)C(=O)N(Cc3ccc4c(c3)OCO4)C1=C[C@H](C(C)C)O[C@@H]2C1CC1	0	x	x	5	-4	x	x	x
COC(=O)[C@]12C[C@H](CC(=O)NCc3ccc(OC)c(OC)c3)C(=O)N(CCc3ccc(OC)c(OC)c3)C1=C[C@H](COCc1ccccc1)O[C@@H]2C	1	x	x	2	5	x	x	x
Cc1ccc(-c2ccc(/C=N/N3C(=O)C4C5C=CC(CC5)C4C3=O)o2)c([N+](=O)[O-])c1 (centres undefined)	3	-10	22*	15	9	-1	3	1
CCCCNC(=O)C1CCCN1C(=O)Nc1cc(C)cc(C)c1 (centres undefined)	-1	x	x	0	1	x	x	x
CC(C)CN1C(=O)C[C@@]2(C(=O)N(C)c3ccc(NC(=O)C(F)(F)F)cc32)C1c1ccccc1 (some centres undefined)	-3	x	x	-1	3	x	x	x
COc1ccccc1N(C)S(=O)(=O)c1ccc(C(=O)NNC(=O)c2ccccc2O)cc1	-3	14	23*	3	5	3	-1	24*
CCCCNC(=O)C[C@H]1C[C@@]2(C(=O)OC)C(=C[C@H](C(C)C)O[C@@H]2C2CC2)N(Cc2ccccc2)C1=O	-1	x	0	5	1	x	x	x
COC(=O)[C@]12C[C@H](CC(=O)N3CCSCC3)C(=O)N(Cc3ccco3)C1=C[C@H](COCc1ccccc1)O[C@@H]2C	-2	x	x	8	2	x	x	x
COc1cc(OC)c(N(C)S(=O)(=O)c2cccc(C(=O)OCC(=O)c3c[nH]c4ccccc34)c2)cc1Cl	0	-89	38*	-88	-108	-5	4	18
O=C(c1cccc(S(=O)(=O)N2CCCC2)c1)N1CCN(c2ccccc2)CC1	-3	4	-3	-1	9	1	x	x
COc1ccc(CC(=O)NNC(=S)NC(=O)c2cccnc2)cc1	6	5	26*	5	2	-1	-3	17
COc1ccccc1NS(=O)(=O)c1cccc(C(=O)N/N=C/c2cn(-c3ccccc3)nc2-c2ccccc2)c1	-5	-27	45*	-91	-97	-3	22	44*
C=C(C)C(=O)N1CC2(CC(c3cccc(NC(=O)CC(c4ccccc4)c4ccccc4)c3)=NO2)C[C@H]1C(N)=O (some centres undefined)	0	-13	9	-8	-5	-14	x	x
Cc1cc(C(=O)C(C)OC(=O)c2ccc(NC(=O)CC#N)cc2)c(C)n1-c1ccc(OC(F)F)cc1 (centres undefined)	0	-61	24*	-46	-59	-19	5	18
NC1=NC[C@H](Cc2ccc(O)cc2)N1CCc1cccc(F)c1	0	-5	33*	5	7	-1	2	5
COc1ccc(C(=O)NNC(=S)NC(=O)c2cccnc2)cc1	-2	-2	38*	8	8	7	1	37*
COCCNC(=O)c1ccc(N2CC3CC(C2)c2cccc(=O)n2C3)c(NC(=O)c2ccccc2Br)c1 (centres undefined)	1	-1	49*	-1	-2	x	7	2
COc1ccc(C(=O)Nc2ccc(S(=O)(=O)N3CCCCC3)cc2)cc1	-2	-26	4	-4	-12	-16	x	x
COCCN(C(=S)Nc1ccc(OC)c(Cl)c1)C1CCN(C(C)C)CC1	0	-2	4	-6	4	1	x	x
C=CCN(c1ccccc1OC)S(=O)(=O)c1cccc(C(=O)OCC(=O)c2c[nH]c3ccccc23)c1	-1	-87	44*	-88	-111	6	1	2
Cc1cc(/C=N/NC(N)=S)c(C)n1-c1ccc(Br)cc1	3	3	2	0	9	5	x	x
CCOC(=O)[C@@]12CCC3=C1N(CCC3)C(=O)[C@H](CC(=O)NCC13CC4CC(CC(C4)C1)C3)C2	-2	x	x	5	-2	x	x	x
C/C(=N\NC(=O)c1cc(C2CC2)nc2ccccc12)c1ccc(O)cc1O	-2	15	22*	8	8	1	-12	24*
Cc1ccc[n+](-c2[nH]c(=O)sc2/C=N/NC(=O)c2ccccc2[O-])c1	12	6	19*	3	-4	-6	-14	1
COc1ccc(NC(=O)c2ccc(NC(=O)C(C)C)cc2)c([N+](=O)[O-])c1	1	0	-4	-6	4	10	x	x
SMILES	PRMT1 FP inh	HTRA1 inhibitor	TCR-CD3 inh	ABHD4 inh	SIAE inh	ATG4B inhibitor	BSA probe FL	TCR-CD3 inh conf
O=C(CSc1ccccc1)NNC(=O)c1ccccc1O	3	35	19*	9	9	-4	-10	26*
Cc1cc2ccccn2c1C(=O)c1cc([N+](=O)[O-])cc([N+](=O)[O-])c1	1	3	-4	2	3	-9	x	x
CCN1CCSc2ccc(C(=O)NCc3cccc(Br)c3)cc21	2	-2	-4	9	15	30	x	x
O=c1c2ccccc2c(C=Nc2ccccc2O)c(O)n1-c1nccs1	4	-1	61*	1	-6	-15	-10	50*
O=C(Nc1ccc(Cl)cc1)Nc1ccc(Cl)c(Cl)c1	-2	x	22*	-35	-29	-2	10	19*
O=C(NCc1ccccc1)C1CCN(c2nc(-c3ccc(Br)cc3)cs2)CC1	10	x	x	-4	-3	x	x	x
CSCCC(NC(=O)c1ccccc1Cl)C(=O)NNC(=O)c1ccccc1O (centres undefined)	-1	17	29*	6	5	0	-4	18
COc1ccc(-c2cc(=O)c3c(O)cc(O)cc3o2)cc1	5	-9	-1	-1	-20	-11	x	x
COc1cc([N+](=O)[O-])cc(/C=N/NC(=O)c2cccnc2)c1O	0	6	32*	21	5	-1	-11	19*
COc1c(-c2ccc(O)cc2)oc2cc(O)cc(O)c2c1=O	1	6	32*	-2	6	-33	-7	15
C/C(=N\NC(=O)c1nnn(-c2nonc2N)c1CN(C)c1ccccc1)c1ccccc1O	2	29	41*	-5	3	-3	-2	29*
O=C(NNC(=S)NC(=O)c1cccnc1)c1ccc(F)cc1	9	5	23*	4	2	-2	-2	28*
CCOC(=O)CC[C@H]1CC[C@]2(CCCN(Cc3ccccc3)C2)O1	5	x	x	-8	0	x	x	x
O=C(NNC(=O)C1CCN(S(=O)(=O)c2ccccc2)CC1)c1ccccc1O	2	-2	47*	11	4	-2	6	40*
Cn1c(=O)c(C(=O)NNC(=O)c2ccccc2F)c(O)c2ccccc21	0	-5	33*	0	2	3	0	28*
CCOC(=O)C(CC)/C(C)=N\NC(=O)c1ccccc1O (centres undefined)	0	31	35*	9	6	11	22	38*
